Reference: ChEMBL document CHEMBL3272283, “Contraceptive agents from cycloaddition reactions of diarylcyclopropenones and diarylthiirene 1, 1-dioxides” (J Med Chem, 1976)
Activity calls are given as the source filed them. The rule behind the calls is not given here.

Experiments:
Rattus norvegicus [1] = assay: Antifertility activity in 1 to 9 days pregnancy Charles River CD rat assessed as reduction in number of viable fetuses at 25 mg/kg, po; assay type: functional
Method in brief: (§1)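 Adult females (rats: Charles River CD; hamsters: Lakeview LAK/LVG-SVR) kept under reversed light (dark 6 a.m.-6 p.m.). Caged with proven-fertile males at 9:00 a.m.; plug or vaginal sperm at 3:00 p.m. marked day 0. Oral dosing generally days 1-9, groups of five; killed day 11. Living fetuses, resorptions and implantation sites counted against controls. Score by % fewer viable fetuses: A <24%, +1 25-49%, +2 50-74%, +3 75-99%, +4 none living.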

Rattus norvegicus [2] = assay: Antifertility activity in 1 to 9 days pregnancy Charles River CD rat assessed as abortion of implanted embryos at 25 mg/kg, po qd for 9 days; assay type: functional, organism-based; parameters: dose 25 mg/kg; method in brief: as §1
Hamster [3] = assay: Antifertility activity in 1 to 9 days pregnancy hamster assessed as reduction in number of viable fetuses at 50 mg/kg, po; assay type: functional, Cricetinae; method in brief: as §1
Rattus norvegicus [4] = assay: Antifertility activity in 1 to 9 days pregnancy Charles River CD rat assessed as reduction in number of viable fetuses at 5 mg/kg, po; assay type: functional; method in brief: as §1
Rattus norvegicus [5] = species on record: Rattus norvegicus; assay: Estrogenic activity in immature rat assessed as induction of vaginal opening; assay type: functional, organism-based
Rattus norvegicus [6] = assay: Antideciduomal activity in pseudopregnant rat administered once in weekly; assay type: functional, organism-based
Rhesus monkey = assay: Toxicity in rhesus monkey up to 800 mg/kg, po; assay type: organism-based, Macaca mulatta; parameters: dose 800 mg/kg, route oral; conditions: in vivo
Canis familiaris = species on record: Canis familiaris; assay: Effect on mating behavior in spayed dog; conditions: Canis lupus familiaris
Hamster [7] = assay: Antifertility activity in 1 to 9 days pregnancy hamster assessed as reduction in number of viable fetuses at 10 mg/kg, po; assay type: functional, Cricetinae; method in brief: as §1
Rattus norvegicus [8] = species on record: Rattus norvegicus; assay: Estrogenic activity in adult ovariectomized rat assessed as induction of uterine growth; assay type: functional, organism-based
Rattus norvegicus [9] = species on record: Rattus norvegicus; assay: Estrogenic activity in adult ovariectomized rat; assay type: functional, organism-based
Hamster [10] = assay: Uterotrophic activity in hamster; assay type: functional, organism-based; conditions: Cricetinae; Uterus
Rattus norvegicus [11] = species on record: Rattus norvegicus; assay: Estrogenic activity in immature rat; assay type: functional, organism-based
Rattus norvegicus [12] = species on record: Rattus norvegicus; assay: Estrogenic activity in adult ovariectomized rat assessed as induction of vaginal opening and cornification; assay type: functional, organism-based
Oryctolagus cuniculus = species on record: Oryctolagus cuniculus; assay: Estrogenic activity in immature rabbit uterus assessed as Clauberg progestational response; assay type: functional, tissue-based
Rattus norvegicus [13] = species on record: Rattus norvegicus; assay: Estrogenic activity in rat assessed as increase of uterine weight; assay type: functional, organism-based
Rattus norvegicus [14] = species on record: Rattus norvegicus; assay: Antiestrogenic activity in rat; assay type: functional, organism-based
Rattus norvegicus [15] = assay: Antifertility activity in 1 to 9 days pregnancy Charles River CD rat assessed as reduction in number of viable fetuses at 50 mg/kg, po; assay type: functional; method in brief: as §1

Row | SMILES | Activity (Rattus norvegicus [1]) | other results
1 | O=C(/C(=C(\C1=CC2CCC1CC2)c1ccccc1)c1ccccc1)N1CCCCC1 | 0% | –
2 | O=C1C(c2ccccc2)=C(c2ccccc2)C2CCc3ccccc3[C@@]12N1CCCC1 (some centres not stated) | 50% | –
3 | O=C1C(c2ccccc2)=C(c2ccccc2)[C@H]2C3CCC(C3)[C@@]12N1CCOCC1 (relative stereo) | 0% | –
4 | O=C1C(c2ccccc2)=C(c2ccccc2)C2CC3CCC(C3)[C@@]12N1CCCC1 (some centres not stated) | 0% | –
5 | O=C1C(c2ccccc2)=C(c2ccccc2)[C@H]2C3CCC(C3)[C@@]12N1CCCC1 (relative stereo) | 100% | Activity (Rattus norvegicus [2]): Active; Activity (Hamster [3]): 0%
6 | CC1=C(/C(=C(\C(=O)N2CCCC2)c2ccccc2)c2ccccc2)C2CCC1C2 (configuration not stated) | 0% | –
7 | O=S1(=O)C(c2ccccc2)=C(c2ccccc2)C2C3CCC(C3)[C@]21N1CCCC1 (some centres not stated) | 75% | –
8 | O=C1C(c2ccccc2)=C(c2ccccc2)C2C3CC(C4C=CCC43)[C@@]12N1CCCC1 (some centres not stated) | 0% | –
9 | O=C(/C(=C(\C1=Cc2ccccc2CC1)c1ccccc1)c1ccccc1)N1CCCCC1 | 100% | –
10 | O=C1C(c2ccccc2)=C(c2ccccc2)[C@H]2C3CCC(C3)[C@@]12N1CCCCCC1 (relative stereo) | 100% | Activity (Rattus norvegicus [2]): Active; Activity (Hamster [3]): 0%
11 | COc1ccc(-c2c(-c3ccc(OC)cc3)c2=O)cc1 | inactive | –
12 | O=S1(=O)C(c2ccc(Cl)cc2)=C(c2ccc(Cl)cc2)C2C3CCC(C3)[C@]21N1CCCC1 (some centres not stated) | 0% | –
13 | CN1CCN([C@]23C(=O)C(c4ccccc4)=C(c4ccccc4)[C@H]2C2CCC3C2)CC1 (relative stereo) | – | Activity (Rattus norvegicus [2]): Active; Activity (Rattus norvegicus [4]): 75%
14 | O=C1C(c2ccccc2)=C(c2ccccc2)C2C3CCC(C3)C[C@@]12N1CCCCC1 (some centres not stated) | 100% | Activity (Rattus norvegicus [2]): Active
15 | O=C1C(c2ccccc2)C(c2ccccc2)C2C3CCC(C3)[C@@]12N1CCCC1 (some centres not stated) | 25% | –
16 | O=C(/C(=C(\C1=CCCCc2ccccc21)c1ccccc1)c1ccccc1)N1CCCC1 | 0% | –
17 | O=C(/C(=C(\C=C1/CC=CCC1)c1ccccc1)c1ccccc1)N1CCCC1 | 0% | –
18 | O=C(/C(=C(\C1=CC2CCC(C1)C2)c1ccccc1)c1ccccc1)N1CCCCC1 (configuration not stated) | 0% | –

Row | SMILES | Activity (Rattus norvegicus [1]) | other results
19 | O=C1C(c2ccccc2)=C(c2ccccc2)C2C3CCC(CC3)[C@@]12N1CCCCC1 (some centres not stated) | 100% | Activity (Rattus norvegicus [2]): Active
20 | O=C1C(c2ccccc2)=C(c2ccccc2)[C@H]2C3CCC(C3)[C@@]12N1CCCCC1 (relative stereo) | 100% | Activity (Rattus norvegicus [5]): Active; Activity (Rattus norvegicus [6]): Active; Activity (Rhesus monkey): Non-toxic; Activity (Canis familiaris): inactive; Activity (Hamster [7]): 25%; Activity (Rattus norvegicus [8]): Active; Activity (Rattus norvegicus [9]): Active; Activity (Hamster [10]): Active; Activity (Rattus norvegicus [11]): Active; Activity (Rattus norvegicus [12]): Active; Activity (Oryctolagus cuniculus): inactive; Activity (Rattus norvegicus [13]): Active; Activity (Rattus norvegicus [14]): inactive; Activity (Rattus norvegicus [2]): Active; Activity (Hamster [3]): 100%
21 | C[C@@]12C(c3ccccc3)=C(c3ccccc3)C(=O)[C@]1(N1CCCC1)C1CCC2C1 (relative stereo) | – | Activity (Rattus norvegicus [4]): 0%
22 | O=S1(=O)C(c2ccccc2)=C1c1ccccc1 | inactive | –
23 | O=C1C(c2ccc(Cl)cc2)=C(c2ccc(Cl)cc2)[C@H]2C3CCC(C3)[C@@]12N1CCCCC1 (relative stereo) | 0% | –
24 | O=C(/C(=C(\C1=CCCc2ccccc21)c1ccccc1)c1ccccc1)N1CCCC1 | 0% | –
25 | O=C(/C(=C(\C=C1CCCCC1)c1ccccc1)c1ccccc1)N1CCCC1 | 0% | –
26 | O=S1(=O)C(c2ccc(Cl)cc2)=C1c1ccc(Cl)cc1 | inactive | –
27 | CC(C)=C/C(=C(\C(=O)N1CCCC1)c1ccccc1)c1ccccc1 | 100% | Activity (Rattus norvegicus [4]): inactive
28 | CN(C)[C@]12C(=O)C(c3ccccc3)=C(c3ccccc3)[C@H]1C1CCC2C1 (relative stereo) | 0% | –
29 | O=c1c(-c2ccc(Cl)cc2)c1-c1ccc(Cl)cc1 | inactive | –
30 | O=C(/C(=C(\C1=Cc2ccccc2CC1)c1ccccc1)c1ccccc1)N1CCCC1 | – | Activity (Rattus norvegicus [15]): 100%; Activity (Rattus norvegicus [4]): inactive
31 | O=S1(=O)C(c2ccccc2)=C(c2ccccc2)C2C3CCC(C3)[C@]21N1CCCCC1 (some centres not stated) | 100% | –
32 | O=C1C(c2ccccc2)=C(c2ccccc2)C2C3CC(C[C@]12N1CCCC1)c1ccccc13 (some centres not stated) | 100% | Activity (Rattus norvegicus [2]): Active; Activity (Hamster [3]): 25%
33 | O=c1c(-c2ccccc2)c1-c1ccccc1 | inactive | –
34 | O=C1C(c2cccs2)=C(c2cccs2)C2C3CCC(C3)[C@@]12N1CCCCC1 (some centres not stated) | 0% | –
35 | O=C1C(c2ccc(Cl)cc2)=C(c2ccc(Cl)cc2)[C@H]2C3CCC(C3)[C@@]12N1CCCC1 (relative stereo) | 0% | –
36 | COc1ccc(C2=C(c3ccc(OC)cc3)[C@H]3C4CCC(C4)[C@@]3(N3CCCC3)C2=O)cc1 (relative stereo) | 0% | –
